Results on four compounds are retold here after ChEMBL document CHEMBL1833790, “N-(2-{3-[3,5-bis(trifluoromethyl)phenyl]ureido}ethyl)-glycyrrhetinamide (6b): a novel anticancer glycyrrhetinic acid derivative that targets the proteasome and displays anti-kinase activity” (J Med Chem, 2011).

The target of data set [1] is T1, Peroxisome proliferator-activated receptor gamma (Homo sapiens) (UniProt P37231).
T1 sequence (whole entry): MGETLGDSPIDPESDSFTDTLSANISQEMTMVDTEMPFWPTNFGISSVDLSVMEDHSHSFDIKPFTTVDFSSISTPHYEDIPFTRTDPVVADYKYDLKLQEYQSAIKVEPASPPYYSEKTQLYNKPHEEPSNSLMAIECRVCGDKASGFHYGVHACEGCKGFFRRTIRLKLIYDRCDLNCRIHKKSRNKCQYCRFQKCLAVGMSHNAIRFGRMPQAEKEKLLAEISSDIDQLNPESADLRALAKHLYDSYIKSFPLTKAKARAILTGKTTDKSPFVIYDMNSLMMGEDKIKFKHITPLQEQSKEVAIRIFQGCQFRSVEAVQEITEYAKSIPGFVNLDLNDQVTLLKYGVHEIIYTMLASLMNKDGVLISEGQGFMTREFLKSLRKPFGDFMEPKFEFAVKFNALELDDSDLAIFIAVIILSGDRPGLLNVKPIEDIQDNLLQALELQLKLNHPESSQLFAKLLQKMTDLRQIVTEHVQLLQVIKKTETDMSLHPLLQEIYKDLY
The experiment in a line: Inhibition of PPARgamma activity in human U373 cells at 70 uM after 6 hrs by spectrophotometric analysis relative to control. In kind it is cell-based. The conditions noted are these: U-373MG ATCC. In short, it runs like this:
(§1)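 Human U373 glioblastoma cells exposed to compound for 6 h, then detached with trypsin. Nuclear extracts prepared by hypotonic lysis with Nonidet P-40 and extraction buffer with protease inhibitor, clarified at 14 000 g, 4 °C. Extracts bound overnight at 4 °C in a PPAR-γ transcription factor ELISA kit, with primary antibody then HRP anti-rabbit. Absorbance read at 450 nm; triplicates, mean ± SD versus control.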

The test system of the next data set is A549. Nature of the data set: Growth inhibition in apoptosis-resistant human A549 after 3 days by MTT assay. The conditions noted are these: A549, 72 h. In kind it is functional. In outline:
(§2)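 Cells grown in RPMI with 10% heat-inactivated FCS, 4 mM glutamine, gentamicin and penicillin–streptomycin. Drug exposure 3 days, growth read by MTT colorimetric assay. Nine concentrations from 0.01 to 100 μM in semilog steps, six replicates each; IC50 derived per cell line.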
In general terms: Formazan colour is commonly taken as a measure of viable cells.

In a further data set the test system is B16-F10. The experiment in a line: Growth inhibition in mouse B16F10 after 3 days by MTT assay. In kind it is functional. The conditions noted are these: B16-F10, 72 h. In short, it runs like this:
as §2

In the next data set the test system is MCF7. The experiment in a line: Growth inhibition in apoptosis-sensitive human MCF7 after 3 days by MTT assay. In kind it is functional. The following applies: MCF7, 72 h. In outline: as §2
Data set [2] relates to U-373MG ATCC. The experiment in a line: Activation of chymotrypsin-like activity of 20S proteasome in human U373 cells at 70 uM after 2 days by bioluminescence assay. In kind it is cell-based. In short, it runs like this: (§3)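 Chymotrypsin-like site, substrate Suc-LLVY-Glo. U373 cells were seeded at 5000 cells/mL for 48 h and exposed two days. After a PBS wash and 0.025% digitonin permeabilisation, Proteasome-Glo reagent was added. Bioluminescence was read after 10 min dark incubation. Triplicates, normalised by a concurrent MTT viability assay run in identical conditions.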

Another data set has as its system Hs 683. Nature of the data set: Growth inhibition in apoptosis-sensitive human Hs683 after 3 days by MTT assay. In kind it is functional. The conditions noted are these: Hs 683, 72 h. In outline:
as §2

Data set [3] can be described thus: Growth inhibition in apoptosis-resistant human U373 after 3 days by MTT assay. In kind it is functional, U-373MG ATCC. The conditions noted are these: U373 MG, 72 h. In short, it runs like this: as §2
Data set [4] can be described thus: Chemical stability of the compound in MEM cell culture medium after 7 days by HPLC analysis. The following applies: read-out: Stability. In kind it is physicochemical. In short, it runs like this:
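Compound incubated in MEM culture medium at 37 °C for 7 days, then analysed by HPLC on RX-C8 (5 μm) column with MeOH–water 90:10 (0.1% TFA), diode-array detection. Expressed as % of incubated compound recovered.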

For the next data set, the system named is T98G. Nature of the data set: Growth inhibition in apoptosis-resistant human T98G after 3 days by MTT assay. In kind it is functional. The following applies: 72 h. In outline:
as §2

Data set [5] concerns U-373MG ATCC. Nature of the data set: Inhibition of trypsin-like activity of 20S proteasome in human U373 cells at 70 uM after 2 days by bioluminescence assay. In kind it is cell-based. In outline:
(§4)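 U373 GBM cells seeded at 5000 cells/mL and grown 48 h, then treated for two days. Cells washed in PBS and permeabilised with 0.025% digitonin. Proteasome-Glo reagent added with Suc-LLVY-Glo (chymotrypsin-like), Z-LRR-Glo (trypsin-like) or Z-nLPnLD-Glo (caspase-like) substrate. Luminescence read after 10 min in the dark and normalised to a parallel MTT viability assay; triplicates. MG-132 at 0.5 μM used as reference.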

In a further data set the test system is SK-MEL-28. The experiment in a line: Growth inhibition in apoptosis-resistant human SK-MEL-28 after 3 days by MTT assay. In kind it is functional. The conditions noted are these: SK-MEL-28, 72 h. In short, it runs like this:
as §2

The subject of a further data set is PC-3. The experiment in a line: Growth inhibition in apoptosis-sensitive human PC3 after 3 days by MTT assay. In kind it is functional. The conditions noted are these: PC-3, 72 h. In short, it runs like this:
as §2

For data set [6], the system named is U-373MG ATCC. The experiment in a line: Activation of caspase-like activity of 20S proteasome in human U373 cells at 70 uM after 2 days by bioluminescence assay. In kind it is cell-based. In short, it runs like this: (§5)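 Caspase-like site, substrate Z-nLPnLD-Glo. U373 cells were plated at 5000 cells/mL for 48 h, then treated two days. Cells were PBS-washed and permeabilised with 0.025% digitonin before Proteasome-Glo reagent was added. Luminescence was read after 10 min in the dark. Triplicates, normalised to a parallel MTT viability assay under identical conditions.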

The target in data set [7] is T1, Peroxisome proliferator-activated receptor gamma (Homo sapiens). The experiment in a line: Inhibition of PPARgamma activity in human U373 cells at 25 uM after 6 hrs by spectrophotometric analysis relative to control. In kind it is cell-based. The conditions noted are these: U-373MG ATCC. In short, it runs like this: as §1
For data set [8], the system named is U-373MG ATCC. The experiment in a line: Inhibition of trypsin-like activity of 20S proteasome in human U373 cells at 25 uM after 2 days by bioluminescence assay. In kind it is cell-based. In short, it runs like this: as §4
In data set [9] the test system is U-373MG ATCC. The experiment in a line: Activation of chymotrypsin-like activity of 20S proteasome in human U373 cells at 25 uM after 2 days by bioluminescence assay. In kind it is cell-based. In short, it runs like this: as §3
Data set [10] relates to U-373MG ATCC. Nature of the data set: Activation of caspase-like activity of 20S proteasome in human U373 cells at 25 uM after 2 days by bioluminescence assay. In kind it is cell-based. In short, it runs like this:
as §5

In data set [11] the test system is U-373MG ATCC. The experiment in a line: Activation of chymotrypsin-like activity of 20S proteasome in human U373 cells at 30 uM after 2 days by bioluminescence assay. In kind it is cell-based. In short, it runs like this: as §3
In data set [12] the target is T1, Peroxisome proliferator-activated receptor gamma (Homo sapiens). Nature of the data set: Inhibition of PPARgamma activity in human U373 cells at 30 uM after 6 hrs by spectrophotometric analysis relative to control. In kind it is cell-based. The conditions noted are these: U-373MG ATCC. In outline: as §1
Data set [13] has as its system U-373MG ATCC. The experiment in a line: Inhibition of trypsin-like activity of 20S proteasome in human U373 cells at 30 uM after 2 days by bioluminescence assay. In kind it is cell-based. In short, it runs like this: as §4
The test system of data set [14] is U-373MG ATCC. Nature of the data set: Activation of caspase-like activity of 20S proteasome in human U373 cells at 30 uM after 2 days by bioluminescence assay. In kind it is cell-based. In outline:
as §5

In data set [15] the test system is U-373MG ATCC. Nature of the data set: Activation of chymotrypsin-like activity of 20S proteasome in human U373 cells at 80 uM after 2 days by bioluminescence assay. In kind it is cell-based. In short, it runs like this:
as §3

Data set [16] deals with U-373MG ATCC. The experiment in a line: Inhibition of trypsin-like activity of 20S proteasome in human U373 cells at 80 uM after 2 days by bioluminescence assay. In kind it is cell-based. In short, it runs like this: as §4
Data set [17] concerns U-373MG ATCC. The experiment in a line: Activation of caspase-like activity of 20S proteasome in human U373 cells at 80 uM after 2 days by bioluminescence assay. In kind it is cell-based. In short, it runs like this: as §5
Data set [18] has as its target T1, Peroxisome proliferator-activated receptor gamma (Homo sapiens). The experiment in a line: Inhibition of PPARgamma activity in human U373 cells at 80 uM after 6 hrs by spectrophotometric analysis relative to control. In kind it is cell-based. The conditions noted are these: U-373MG ATCC. In outline: as §1

Structures are written as SMILES. Calls of active or inactive are those of the source. The calls are words filed in the database; no cut-off is given here.

With `COc1ccc2[nH]cc(CCNC(=O)[C@@]3(C)CC[C@]4(C)CC[C@]5(C)C(=CC(=O)[C@@H]6[C@@]7(C)CC[C@H](O)C(C)(C)[C@@H]7CC[C@]65C)[C@@H]4C3)c2c1`, the inhibition result (in data set [1]; in the data set with U-373MG ATCC [5]) was “Active” in each case. Also, the GI50 is 40 µM in the data set on A549; 31 µM with B16-F10; 38 µM with MCF7; 57 µM in the data set with Hs 683; 75 µM in data set [3]; > 100 µM in the data set on T98G. For the same compound, the GI50 with SK-MEL-28 was > 100 µM; with PC-3, 43 µM. In addition, the outcome in the data set with U-373MG ATCC [2] and in the data set on U-373MG ATCC [6] was Active. Moreover, the remaining at 168 h in data set [4] came to 94%.
Consider `CC1(C)[C@@H](O)CC[C@]2(C)[C@H]3C(=O)C=C4[C@@H]5C[C@@](C)(C(=O)NCCNC(=S)Nc6ccccc6)CC[C@]5(C)CC[C@@]4(C)[C@]3(C)CC[C@@H]12`, for which the inhibition entry (in [7]; in the data set on U-373MG ATCC [8]) was “Active” throughout. Moreover, the GI50 in the data set on A549 is 31 µM; in the data set on B16-F10, 34 µM; in the data set on MCF7, 30 µM; in the data set on Hs 683, 8 µM; in data set [3] it was 29 µM; in the data set on T98G, 25 µM. In addition, the values for the GI50 in the data set on SK-MEL-28 and in the data set on PC-3 were 38 µM and 9 µM, respectively. Moreover, the remaining at 168 h in data set [4] worked out at 94%. For the same compound, the result in the data set with U-373MG ATCC [9] and with U-373MG ATCC [10] was Active.
Regarding `COC(=O)[C@@]1(C)CC[C@]2(C)CC[C@]3(C)C(=CC(=O)[C@@H]4[C@@]5(C)C=C(I)C(=O)C(C)(C)[C@@H]5CC[C@]43C)[C@@H]2C1`, the GI50 came out at 42 µM in the data set on A549; 23 µM in the data set with B16-F10; 28 µM in the data set with MCF7; 48 µM in the data set on Hs 683; 42 µM in [3]; 6 µM in the data set on T98G. The concentration for 50% growth inhibition (GI50) with SK-MEL-28 turned out to be 32 µM; in the data set with PC-3, 36 µM. For the same compound, the outcome with U-373MG ATCC [11] and in the data set on U-373MG ATCC [14] was Active. For the same compound, in data set [4], the remaining at 168 h came out at 89%. Also, the inhibition result (in data set [12]; in the data set on U-373MG ATCC [13]) was “Active” each time.
Regarding `COc1ccc(CCNC(=O)[C@@]2(C)CC[C@]3(C)CC[C@]4(C)C(=CC(=O)[C@@H]5[C@@]6(C)CCC(=O)C(C)(C)[C@@H]6CC[C@]54C)[C@@H]3C2)cc1`, the GI50 is > 100 µM in the data set on A549; 49 µM in the data set with B16-F10; 56 µM with MCF7; 91 µM in the data set with Hs 683; 69 µM in data set [3]; > 100 µM with T98G. For the same compound, the GI50 was > 100 µM in the data set on SK-MEL-28 and 52 µM in the data set on PC-3. Moreover, the result in the data set on U-373MG ATCC [15] and in the data set on U-373MG ATCC [17] was Active. Further, the inhibition entry (in the data set on U-373MG ATCC [16]; in [18]) was “Active” each time. The remaining at 168 h in data set [4] came out at 93%.

As usually defined, the GI50 is the concentration giving 50% growth inhibition.
